Test results reported in ChEMBL document CHEMBL2040727, “Substituted thiazoles VI. Synthesis and antitumor activity of new 2-acetamido- and 2 or 3-propanamido-thiazole analogs” (2012).

Tests used:
Assay type in all cases: functional
[1] = system: MOLT-4; test: Growth inhibition of human MOLT4 cells at 10 uM after 48 hrs by coulter counter analysis; details: MOLT-4, 48 h, read-out: GI
Summary of the method: (§1)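 Single-dose NCI 60-line panel screen of test compounds. Cells grown in RPMI 1640 with 10% FBS. Compounds dissolved in DMSO, then diluted in phosphate buffer saline (final DMSO below 1%). Wells run in duplicate at 6 × 10⁴ cells/ml. Controls held PBS and DMSO at matching dilutions. Incubation 48 h at 37 °C under humidified 5% CO2. Cells diluted tenfold in saline and counted by Coulter counter. Percent growth inhibition taken from mean-graph of treated-cell growth.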

[2] = system: RPMI-8226; test: Growth inhibition of human RPMI8226 cells at 10 uM after 48 hrs by coulter counter analysis; details: RPMI-8226, 48 h, read-out: GI; summary of the method: as §1
[3] = system: SR; test: Growth inhibition of human SR cells at 10 uM after 48 hrs by coulter counter analysis; details: read-out: GI
Summary of the method: (§2)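 Single-dose screen in the NCI 60 cell line panel. Cells grown in RPMI 1640 with 10% FBS. Compounds dissolved in DMSO and diluted in phosphate buffered saline, final DMSO under 1%. Duplicate wells seeded from culture at 6 × 10⁴ cells/ml. Incubated 48 h at 37 °C, humidified, 5% CO2. Cells diluted tenfold in saline and Coulter-counted. Percent growth inhibition computed against PBS/DMSO controls.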

[4] = system: A549; test: Growth inhibition of human A549/ATCC cells at 10 uM after 48 hrs by coulter counter analysis; details: A549, 48 h, read-out: GI; summary of the method: as §1
[5] = system: NCI-H226; test: Growth inhibition of human NCI-H226 cells at 10 uM after 48 hrs by coulter counter analysis; details: NCI-H226, 48 h, read-out: GI; summary of the method: as §1
[6] = system: NCI-H322M; test: Growth inhibition of human NCI-H322M cells at 10 uM after 48 hrs by coulter counter analysis; details: read-out: GI; summary of the method: as §1
[7] = system: NCI-H460; test: Growth inhibition of human NCI-H460 cells at 10 uM after 48 hrs by coulter counter analysis; details: NCI-H460, 48 h, read-out: GI; summary of the method: as §1
[8] = system: NCI-H522; test: Growth inhibition of human NCI-H522 cells at 10 uM after 48 hrs by coulter counter analysis; details: NCI-H522, 48 h, read-out: GI; summary of the method: as §1
[9] = system: COLO 205; test: Growth inhibition of human COLO205 cells at 10 uM after 48 hrs by coulter counter analysis; details: COLO 205, 48 h, read-out: GI; summary of the method: as §1
[10] = system: HCC 2998; test: Growth inhibition of human HCC2998 cells at 10 uM after 48 hrs by coulter counter analysis; details: HCC 2998, 48 h, read-out: GI; summary of the method: as §1
[11] = system: HCT-116; test: Growth inhibition of human HCT116 cells at 10 uM after 48 hrs by coulter counter analysis; details: HCT-116, 48 h, read-out: GI; summary of the method: as §1
[12] = system: HCT-15; test: Growth inhibition of human HCT15 cells at 10 uM after 48 hrs by coulter counter analysis; details: HCT-15, 48 h, read-out: GI; summary of the method: as §1
[13] = system: HT-29; test: Growth inhibition of human HT-29 cells at 10 uM after 48 hrs by coulter counter analysis; details: HT-29, 48 h, read-out: GI; summary of the method: as §1
[14] = system: KM12; test: Growth inhibition of human KM12 cells at 10 uM after 48 hrs by coulter counter analysis; details: KM12, 48 h, read-out: GI; summary of the method: as §1
[15] = system: SW-620; test: Growth inhibition of human SW620 cells at 10 uM after 48 hrs by coulter counter analysis; details: SW-620, 48 h, read-out: GI; summary of the method: as §2
[16] = system: SF-268; test: Growth inhibition of human SF268 cells at 10 uM after 48 hrs by coulter counter analysis; details: SF-268, 48 h, read-out: GI; summary of the method: as §1
[17] = system: SF-539; test: Growth inhibition of human SF539 cells at 10 uM after 48 hrs by coulter counter analysis; details: SF-539, 48 h, read-out: GI; summary of the method: as §1
[18] = system: SNB-75; test: Growth inhibition of human SNB75 cells at 10 uM after 48 hrs by coulter counter analysis; details: SNB-75, 48 h, read-out: GI; summary of the method: as §2
[19] = system: LOX IMVI; test: Growth inhibition of human LOXIMVI cells at 10 uM after 48 hrs by coulter counter analysis; details: read-out: GI; summary of the method: as §1
[20] = system: M14; test: Growth inhibition of human M14 cells at 10 uM after 48 hrs by coulter counter analysis; details: M14, 48 h, read-out: GI; summary of the method: as §1
[21] = system: MDA-MB-435; test: Growth inhibition of human MDA-MB-435 cells at 10 uM after 48 hrs by coulter counter analysis; details: MDA-MB-435, 48 h, read-out: GI; summary of the method: as §1
[22] = system: SK-MEL-28; test: Growth inhibition of human SK-MEL-28 cells at 10 uM after 48 hrs by coulter counter analysis; details: SK-MEL-28, 48 h, read-out: GI; summary of the method: as §1
[23] = system: SK-MEL-5; test: Growth inhibition of human SK-MEL-5 cells at 10 uM after 48 hrs by coulter counter analysis; details: SK-MEL-5, 48 h, read-out: GI; summary of the method: as §1
[24] = system: IGROV-1; test: Growth inhibition of human IGROV1 cells at 10 uM after 48 hrs by coulter counter analysis; details: IGROV-1, 48 h, read-out: GI; summary of the method: as §1
[25] = system: OVCAR-4; test: Growth inhibition of human OVCAR4 cells at 10 uM after 48 hrs by coulter counter analysis; details: OVCAR-4, 48 h, read-out: GI; summary of the method: as §1
[26] = Growth inhibition of human NCI-ADR-RES cells at 10 uM after 48 hrs by coulter counter analysis; details: read-out: GI; summary of the method: as §1
[27] = system: 786-0; test: Growth inhibition of human 786-0 cells at 10 uM after 48 hrs by coulter counter analysis; details: 786-0, 48 h, read-out: GI; summary of the method: as §1
[28] = system: ACHN; test: Growth inhibition of human ACHN cells at 10 uM after 48 hrs by coulter counter analysis; details: read-out: GI; summary of the method: as §1
[29] = system: CAKI-1; test: Growth inhibition of human Caki1 cells at 10 uM after 48 hrs by coulter counter analysis; details: CAKI-1, 48 h, read-out: GI; summary of the method: as §1
[30] = system: RXF 393; test: Growth inhibition of human RXF393 cells at 10 uM after 48 hrs by coulter counter analysis; details: RXF 393, 48 h, read-out: GI; summary of the method: as §1
[31] = system: PC-3; test: Growth inhibition of human PC3 cells at 10 uM after 48 hrs by coulter counter analysis; details: PC-3, 48 h, read-out: GI; summary of the method: as §1
[32] = system: DU-145; test: Growth inhibition of human DU145 cells at 10 uM after 48 hrs by coulter counter analysis; details: DU-145, 48 h, read-out: GI; summary of the method: as §1
[33] = system: MCF7; test: Growth inhibition of human MCF7 cells at 10 uM after 48 hrs by coulter counter analysis; details: MCF7, 48 h, read-out: GI; summary of the method: as §1
[34] = system: MDA-MB-231; test: Growth inhibition of human MDA-MB-231 cells at 10 uM after 48 hrs by coulter counter analysis; details: MDA-MB-231, 48 h, read-out: GI; summary of the method: as §1
[35] = Growth inhibition of human Hs 578T cells at 10 uM after 48 hrs by coulter counter analysis; details: read-out: GI; summary of the method: as §1
[36] = system: CCRF-CEM; test: Growth inhibition of human CCRF-CEM cells at 10 uM after 48 hrs by coulter counter analysis; details: read-out: GI; summary of the method: as §1

Compound	inhibition of growth at 10 µM [1] [%]	inhibition of growth at 10 µM [2] [%]	inhibition of growth at 10 µM [3] [%]	inhibition of growth at 10 µM [4] [%]	inhibition of growth at 10 µM [5] [%]	inhibition of growth at 10 µM [6] [%]	inhibition of growth at 10 µM [7] [%]	inhibition of growth at 10 µM [8] [%]	inhibition of growth at 10 µM [9] [%]	inhibition of growth at 10 µM [10] [%]	inhibition of growth at 10 µM [11] [%]	inhibition of growth at 10 µM [12] [%]	inhibition of growth at 10 µM [13] [%]	inhibition of growth at 10 µM [14] [%]	inhibition of growth at 10 µM [15] [%]	inhibition of growth at 10 µM [16] [%]	inhibition of growth at 10 µM [17] [%]	inhibition of growth at 10 µM [18] [%]	inhibition of growth at 10 µM [19] [%]	inhibition of growth at 10 µM [20] [%]	other results
CCOC(=O)c1sc(NC(=O)CCN2CCOCC2)nc1C	< 10	< 10	< 10	< 10	< 10	< 10	< 10	< 10	< 10	< 10	< 10	< 10	< 10	< 10	< 10	< 10	< 10	< 10	< 10	< 10	inhibition of growth at 10 µM [21]: < 10%; inhibition of growth at 10 µM [22]: < 10%; inhibition of growth at 10 µM [23]: < 10%; inhibition of growth at 10 µM [24]: < 10%; inhibition of growth at 10 µM [25]: < 10%; inhibition of growth at 10 µM [26]: < 10%; inhibition of growth at 10 µM [27]: < 10%; inhibition of growth at 10 µM [28]: < 10%; inhibition of growth at 10 µM [29]: < 10%; inhibition of growth at 10 µM [30]: < 10%; inhibition of growth at 10 µM [31]: < 10%; inhibition of growth at 10 µM [32]: < 10%; inhibition of growth at 10 µM [33]: < 10%; inhibition of growth at 10 µM [34]: < 10%; inhibition of growth at 10 µM [35]: < 10%; inhibition of growth at 10 µM [36]: < 10%
CC(C(=O)Nc1nccs1)N1CCN(C)CC1 (configuration not stated)	< 10	< 10	< 10	< 10	< 10	< 10	< 10	< 10	< 10	< 10	< 10	< 10	< 10	< 10	< 10	< 10	< 10	15.5	< 10	< 10	inhibition of growth at 10 µM [21]: < 10%; inhibition of growth at 10 µM [22]: < 10%; inhibition of growth at 10 µM [23]: < 10%; inhibition of growth at 10 µM [24]: < 10%; inhibition of growth at 10 µM [25]: < 10%; inhibition of growth at 10 µM [26]: < 10%; inhibition of growth at 10 µM [27]: < 10%; inhibition of growth at 10 µM [28]: < 10%; inhibition of growth at 10 µM [29]: < 10%; inhibition of growth at 10 µM [30]: < 10%; inhibition of growth at 10 µM [31]: < 10%; inhibition of growth at 10 µM [32]: < 10%; inhibition of growth at 10 µM [33]: < 10%; inhibition of growth at 10 µM [34]: < 10%; inhibition of growth at 10 µM [35]: < 10%; inhibition of growth at 10 µM [36]: < 10%
